Laboratory results: ChEMBL document CHEMBL2176917, “Effect of the prosthetic group on the pharmacologic properties of 18F-labeled rhodamine B, a potential myocardial perfusion agent for positron emission tomography (PET)” (J Med Chem, 2012)

How the values were obtained:
[1] = Ratio of drug level in heart to blood in rat at 1.1 to 2.2, iv after 60 mins; assay type: ADME, organism-based; settings: heart and blood (heart-to-blood ratio)
Outline: (§1)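 Five rats per tracer received 1.1–2.2 MBq (30–60 µCi) of the 18F-labeled rhodamine ester in 100 µL 10% EtOH/saline through the tail vein after 0.2 µm filtration. They were killed by CO2 asphyxia at 60 min p.i. Excised tissues were weighed and counted for 18F. %ID/g was calculated against an injectate standard. Heart-to-blood ratios were derived from these values.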

[2] = test system: Heart; assay: Drug uptake in rat heart at 3.7 to 5.6 MBq after 5 mins by PET analysis; assay type: ADME, tissue-based; settings: in vivo
Outline: (§2)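 Each group of at least five rats was injected with 100 µL of filtered tracer (3.7–5.6 MBq, 100–150 µCi) in 10% EtOH/saline under isoflurane anesthesia (2–4% in air). MicroPET acquisition began as soon as possible after injection and ran 60 min in list mode. Images were reconstructed by 2D OSEM as one 60 min image or six 10 min frames. Time-activity curves for organs were expressed as kBq/cm3.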

[3] = test system: Liver; assay: Drug uptake in rat liver at 3.7 to 5.6 MBq after 5 mins by PET analysis; assay type: ADME, tissue-based; settings: in vivo; outline: as §2
[4] = Drug excretion in rat gut at 3.7 to 5.6 MBq after 60 mins by PET analysis; assay type: ADME, tissue-based; settings: in vivo, 1 h; outline: as §2
[5] = test system: Spleen (mouse); assay: Drug uptake in mouse spleen at 3.7 to 5.6 MBq after 60 mins by PET analysis; settings: in vivo, 1 h
[6] = test system: Liver; assay: Drug uptake in rat liver at 3.7 to 5.6 MBq after 60 mins by PET analysis; assay type: ADME, tissue-based; settings: in vivo, 1 h; outline: as §2
[7] = test system: Rattus norvegicus; assay: Biodistribution in rat gut at 1.1 to 2.2, iv after 60 mins; assay type: ADME, organism-based; settings: in vivo, 1 h; outline: as §1
[8] = test system: Liver; assay: Biodistribution in rat liver at 1.1 to 2.2, iv after 60 mins; assay type: ADME, organism-based; settings: in vivo, 1 h; outline: as §1
[9] = test system: Kidney; assay: Drug excretion in rat kidney at 3.7 to 5.6 MBq after 60 mins by PET analysis; assay type: ADME, tissue-based; settings: in vivo, 1 h; outline: as §2
[10] = test system: Gall bladder (mouse); assay: Drug uptake in mouse gall bladder at 3.7 to 5.6 MBq after 60 mins by PET analysis; settings: in vivo, 1 h
[11] = test system: Muscle tissue; assay: Biodistribution in rat muscle at 1.1 to 2.2, iv after 60 mins; assay type: ADME, organism-based; settings: in vivo, 1 h; outline: as §1
[12] = Drug uptake in rat myocardium at 3.7 to 5.6 MBq after 60 mins by PET analysis; assay type: ADME, tissue-based; settings: in vivo, 1 h; outline: as §2
[13] = test system: Blood; assay: Biodistribution in rat blood at 1.1 to 2.2, iv after 60 mins; assay type: ADME, organism-based; settings: in vivo, 1 h; outline: as §1
[14] = test system: Intestine (mouse); assay: Drug uptake in mouse intestine at 3.7 to 5.6 MBq after 60 mins by PET analysis; settings: in vivo, 1 h
[15] = test system: Kidney (mouse); assay: Drug uptake in mouse kidney at 3.7 to 5.6 MBq after 60 mins by PET analysis; settings: in vivo, 1 h
[16] = test system: Liver; assay: Drug uptake in rat liver at 3.7 to 5.6 MBq after 30 mins by PET analysis; assay type: ADME, tissue-based; settings: in vivo, 0.5 h; outline: as §2
[17] = Metabolic stability of the compound in human serum at 3.7 to 5.6 MBq after 120 mins; assay type: ADME, cell-free; settings: read-out: Stability
Outline: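 Tracer (3.7–5.6 MBq) in 20 µL 10% EtOH/PBS was added to 200 µL of mouse, rat or human serum, or to PBS, prewarmed to 37°C, then shaken and incubated at 37°C. At 15, 30, 60 and 120 min, aliquots were quenched with cold ethanol and kept on ice. Samples were filtered (30 kD cutoff, 4°C), diluted with water and analysed by radio-HPLC for intact tracer.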

[18] = Metabolic stability of the compound in mouse serum at 3.7 to 5.6 MBq after 120 mins; assay type: ADME, cell-free; settings: read-out: Stability
Outline: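 Radiotracer (3.7–5.6 MBq) in 10% EtOH/PBS was added to serum pre-equilibrated at 37°C, shaken and incubated at 37°C. Aliquots were taken at 15, 30, 60 and 120 min and quenched with cold absolute EtOH. They were held on ice for 5 min, passed through a 30 kD cutoff filter at 4°C, and the water-diluted filtrate was analysed by radio-HPLC for intact tracer. A PBS incubation ran in parallel.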

[19] = test system: Nucleic Acid; assay: Ratio of drug level in heart to bone in rat at 1.1 to 2.2, iv after 60 mins; assay type: ADME, organism-based; settings: in vivo, 1 h
Outline: (§3)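 Five rats per compound each received 1.1–2.2 MBq of tracer in 10% EtOH/saline by tail vein. They were killed by CO2 at 60 min p.i., and selected tissues were excised, weighed and counted for 18F. %ID/g was calculated against a standard prepared from the injectate. Unpaired two-tailed t test.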

[20] = test system: Nucleic Acid; assay: Ratio of drug level in heart to lung in rat at 1.1 to 2.2, iv after 60 mins; assay type: ADME, organism-based; settings: in vivo, 1 h; outline: as §3
[21] = test system: Nucleic Acid; assay: Ratio of drug level in heart to liver in rat at 1.1 to 2.2, iv after 60 mins; assay type: ADME, organism-based; settings: in vivo, 1 h; outline: as §3
[22] = test system: Nucleic Acid; assay: Ratio of drug level in heart to liver in Sprague-Dawley rat after 60 mins; assay type: ADME, tissue-based; settings: in vivo, 1 h
[23] = Ratio of drug level in heart to blood in Sprague-Dawley rat after 60 mins; assay type: ADME; settings: heart and blood (heart-to-blood ratio)
[24] = Ratio of drug level in heart to blood in Sprague-Dawley rat after 5 mins; assay type: ADME; settings: heart and blood (heart-to-blood ratio)
[25] = test system: Nucleic Acid; assay: Ratio of drug level in heart to liver in Wistar rat after 60 mins; assay type: ADME, tissue-based; settings: in vivo, 1 h

Compound | Kp at 1 h [1] | Drug uptake [2] [kBq/cm3] | Drug uptake [3] [kBq/cm3] | Drug excretion [4] | Drug uptake [5] | Drug uptake [6] | Drug uptake [7] [% ID/g] | Drug uptake [8] [% ID/g] | Drug excretion [9] | Drug uptake [10] | Drug uptake [11] [% ID/g] | Drug uptake [12] | Drug uptake [13] [% ID/g] | Drug uptake [14] | Drug uptake [15] | remaining at 2 h [17] [%] | remaining at 2 h [18] [%] | Ratio [22] | Kp at 1 h [23] | further results
CCN(CC)c1ccc2c(-c3ccccc3C(=O)OCCOCCOCC[18F])c3ccc(=[N+](CC)CC)cc-3oc2c1.Cc1ccc(S(=O)(=O)[O-])cc1 | 5.4 | 16 | 15 | Active | Active | Active | 0.44 | 0.25 | Active | Active | 0.32 | Active | 0.19 | Active | Active |  |  |  |  | 
CCN(CC)c1ccc2c(-c3ccccc3C(=O)OCCOCC[18F])c3ccc(=[N+](CC)CC)cc-3oc2c1.Cc1ccc(S(=O)(=O)[O-])cc1 | 10 | 69 | 59 | Active | Active | Active | 1.69 | 0.49 | Active | Active | 0.54 | Active | 0.25 | Active | Active | 97.1 | 97.1 |  |  | Drug uptake [16]: Active
CCN(CC)c1ccc2c(-c3ccccc3C(=O)OCCC[18F])c3ccc(=[N+](CC)CC)cc-3oc2c1.Cc1ccc(S(=O)(=O)[O-])cc1 | 26.4 | 66 | 65 | Active |  | Active | 2.53 | 0.55 | Active |  | 0.3 | Active | 0.05 |  |  | 99 |  |  |  | 
CCN(CC)c1ccc2c(-c3ccccc3C(=O)OCC[18F])c3ccc(=[N+](CC)CC)cc-3oc2c1.Cc1ccc(S(=O)(=O)[O-])cc1 | 25.8 |  |  |  |  | Active | 2.4 | 0.89 |  |  | 0.16 |  | 0.08 |  |  |  | 25 |  |  | Ratio [19]: 4.6; Ratio [20]: 1.6; Ratio [21]: 2.3
[18F]c1ccc([P+](c2ccccc2)(c2ccccc2)c2ccccc2)cc1 [BFPET F-18] |  |  |  |  |  |  |  |  |  |  |  |  |  |  |  |  |  | 9.2 | 75 | Kp at 5 min [24]: 11
CC(C)(C)n1ncc(OCc2ccc(COCC[18F])cc2)c(Cl)c1=O [FLURPIRIDAZ F 18] |  |  |  |  |  |  |  |  |  |  |  |  |  |  |  |  |  | 3.7 | 13.7 | Ratio [25]: 5.4
